Reference: ChEMBL document CHEMBL4665839, “Pyrrolo[2',3':3,4]cyclohepta[1,2-d][1,2]oxazoles, a New Class of Antimitotic Agents Active against Multiple Malignant Cell Types” (J Med Chem, 2020)
Active and inactive are the calls of the source. The calls are words filed in the database; no cut-off is given here.

Key:
HeLa [1] = experiment: Induction of apoptosis in human HeLa cells assessed as cleaved PARP protein expression at 0.1 uM incubated for 48 hrs by Western blot analysis relative to control; type: functional
Method in brief: (§1)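 HeLa cells treated at 0.1 or 0.5 μM for 24 or 48 h, washed in ice-cold PBS, lysed on ice 30 min, cleared at 15 000g, 4 °C. 10 μg protein per lane on SDS-PAGE, transferred to PVDF, blocked overnight in 5% BSA at 4 °C. Primary antibodies 2 h at room temperature, peroxidase secondaries 1 h, ECL detection. Membranes reprobed for GAPDH; densitometry reported as protein/GAPDH ratio.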

HeLa [2] = experiment: Induction of apoptosis in human HeLa cells assessed as cleaved PARP protein expression at 0.5 uM incubated for 24 hrs by Western blot analysis relative to control; type: functional; method in brief: as §1
HeLa [3] = experiment: Induction of apoptosis in human HeLa cells assessed as cleaved PARP protein expression at 0.1 uM incubated for 24 hrs by Western blot analysis relative to control; type: functional; method in brief: as §1
HeLa [4] = experiment: Induction of reactive oxygen species generation in human HeLa cells at 0.5 uM treated for 48 hrs by H2DCFDA staining based flow cytometry; type: functional, cell-based
Method in brief: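 After treatment, HeLa cells pelleted and resuspended in PBS containing 0.1 μM H2DCFDA, incubated 30 min at 37 °C, then washed back into PBS. DCF fluorescence measured by flow cytometry (excitation 488 nm, emission 530 nm). Mean ± SEM of three independent experiments.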

HeLa [5] = experiment: Induction of apoptosis in human Hela cells assessed as increase in necrotic cells at 0.5 uM incubated for 24 to 48 hrs by Annexin V-FITC/propidium iodide staining based flow cytometry; type: functional, cell-based; settings: time hrs 24-48
Method in brief: (§2)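 HeLa cells exposed 24 or 48 h, harvested, double-stained with annexin-V-FITC and PI, then read by flow cytometry. Gates: live (annexin-V–/PI–), early apoptotic (annexin-V+/PI–), late apoptotic (annexin-V+/PI+), necrotic (annexin-V–/PI+). Mean ± SEM of three independent experiments.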

HeLa [6] = experiment: Induction of apoptosis in human Hela cells assessed as increase in apoptotic cells at 0.5 uM incubated for 24 to 48 hrs by Annexin V-FITC/propidium iodide staining based flow cytometry; type: functional, cell-based; settings: time hrs 24-48; method in brief: as §2
HeLa [7] = experiment: Induction of cell cycle arrest in human Hela cells assessed as cdc25c expression at 0.1 uM incubated for 48 hrs by Western blot analysis relative to control; type: functional; method in brief: as §1
HeLa [8] = experiment: Induction of cell cycle arrest in human Hela cells assessed as cdc25c expression at 0.5 uM incubated for 24 hrs by Western blot analysis relative to control; type: functional; method in brief: as §1
HeLa [9] = experiment: Induction of cell cycle arrest in human Hela cells assessed as cdc25c expression at 0.1 uM incubated for 24 hrs by Western blot analysis relative to control; type: functional; method in brief: as §1
HeLa [10] = experiment: Induction of cell cycle arrest in human Hela cells assessed as accumulation at G2/M phase at 0.125 uM incubated for 24 hrs by PI staining based flow cytometric analysis; type: functional
Method in brief: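 5 × 10^5 HeLa cells treated 24 h over a range of concentrations, fixed in ice-cold 70% ethanol, treated with lysis buffer containing RNase A and 0.1% Triton X-100, PI-stained. DNA content read by flow cytometry; phase distribution is mean ± SEM of three experiments.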

HeLa [11] = experiment: Induction of cell cycle arrest in human Hela cells assessed as accumulation at G2/M phase incubated for 24 hrs by PI staining based flow cytometric analysis; type: functional
[12] = Cytotoxicity against human PBL assessed as reduction in cell viability in presence of mitogenic stimulus phytohaemagglutinin incubated for 72 hrs by MTT assay; type: cell-based
Method in brief: (§3)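 PBLs from healthy donor buffy coats isolated by density-gradient centrifugation, washed, held overnight at 1.0 × 10^6 cells/mL in RPMI-1640 with 10% FBS. Nonadherent cells reseeded at 5 × 10^5 cells/mL, either with 2.5 μg/mL PHA (proliferating) or without (resting). Graded compound concentrations for 72 h, viability by MTT. GI50 = concentration inhibiting growth 50%; mean ± SEM of three separate experiments.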

[13] = Cytotoxicity against human PBL assessed as reduction in cell viability incubated for 72 hrs by MTT assay; type: cell-based; settings: peripheral blood lymphocytes (PBL); method in brief: as §3
HeLa [14] = experiment: Induction of apoptosis in human HeLa cells assessed as cleaved PARP protein expression at 0.5 uM incubated for 48 hrs by Western blot analysis relative to control; type: functional; method in brief: as §1
HeLa [15] = experiment: Induction of cell cycle arrest in human Hela cells assessed as phosphorylated cdc2 expression at 0.1 uM incubated for 24 hrs by Western blot analysis relative to control; type: functional; method in brief: as §1
HeLa [16] = experiment: Induction of cell cycle arrest in human Hela cells assessed as phosphorylated cdc2 expression at 0.5 uM incubated for 24 hrs by Western blot analysis relative to control; type: functional; method in brief: as §1
HeLa [17] = experiment: Induction of cell cycle arrest in human Hela cells assessed as phosphorylated cdc2 expression at 0.1 uM incubated for 48 hrs by Western blot analysis relative to control; type: functional; method in brief: as §1
HeLa [18] = experiment: Induction of cell cycle arrest in human Hela cells assessed as phosphorylated cdc2 expression at 0.5 uM incubated for 48 hrs by Western blot analysis relative to control; type: functional; method in brief: as §1
HeLa [19] = experiment: Induction of cell cycle arrest in human Hela cells assessed as cyclin B expression at 0.1 uM incubated for 24 hrs by Western blot analysis relative to control; type: functional; method in brief: as §1
HeLa [20] = experiment: Induction of cell cycle arrest in human Hela cells assessed as cyclin B expression at 0.5 uM incubated for 24 hrs by Western blot analysis relative to control; type: functional; method in brief: as §1
HeLa [21] = experiment: Induction of cell cycle arrest in human Hela cells assessed as cyclin B expression at 0.1 uM incubated for 48 hrs by Western blot analysis relative to control; type: functional; method in brief: as §1
HeLa [22] = experiment: Induction of cell cycle arrest in human Hela cells assessed as cyclin B expression at 0.5 uM incubated for 48 hrs by Western blot analysis relative to control; type: functional; method in brief: as §1
HeLa [23] = experiment: Induction of apoptosis in human HeLa cells assessed as MCL1 protein expression at 0.1 uM incubated for 24 hrs by Western blot analysis relative to control; type: functional; method in brief: as §1
HeLa [24] = experiment: Induction of apoptosis in human HeLa cells assessed as MCL1 protein expression at 0.5 uM incubated for 24 hrs by Western blot analysis relative to control; type: functional; method in brief: as §1
HeLa [25] = experiment: Induction of apoptosis in human HeLa cells assessed as MCL1 protein expression at 0.1 uM incubated for 48 hrs by Western blot analysis relative to control; type: functional; method in brief: as §1
HeLa [26] = experiment: Induction of apoptosis in human HeLa cells assessed as MCL1 protein expression at 0.5 uM incubated for 48 hrs by Western blot analysis relative to control; type: functional; method in brief: as §1
HeLa [27] = experiment: Induction of apoptosis in human HeLa cells assessed as XIAP protein expression at 0.1 uM incubated for 24 hrs by Western blot analysis relative to control; type: functional; method in brief: as §1
HeLa [28] = experiment: Induction of apoptosis in human HeLa cells assessed as XIAP protein expression at 0.5 uM incubated for 24 hrs by Western blot analysis relative to control; type: functional; method in brief: as §1
HeLa [29] = experiment: Induction of apoptosis in human HeLa cells assessed as XIAP protein expression at 0.1 uM incubated for 48 hrs by Western blot analysis relative to control; type: functional; method in brief: as §1
HeLa [30] = experiment: Induction of cell cycle arrest in human Hela cells assessed as accumulation at G2/M phase at 0.25 uM incubated for 24 hrs by PI staining based flow cytometric analysis; type: functional
Method in brief: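 HeLa cells (5 × 10^5) exposed to compound at several concentrations for 24 h, then collected, fixed in ice-cold 70% ethanol, treated with lysis buffer containing RNase A and 0.1% Triton X-100, stained with propidium iodide. DNA content measured by flow cytometry; percentage of cells in each cycle phase derived from DNA histograms. Mean ± SEM of three experiments.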

HeLa [31] = experiment: Induction of cell cycle arrest in human Hela cells assessed as reduction of cells at S phase 1 uM incubated for 24 hrs by PI staining based flow cytometric analysis; type: functional
HeLa [32] = experiment: Induction of cell cycle arrest in human Hela cells assessed as accumulation at M phase at 1 uM incubated for 24 hrs by PI staining based flow cytometric analysis; type: functional

## CCOC(=O)c1cc2c(n1Cc1cc(OC)cc(OC)c1)-c1oncc1CCC2
HeLa [1]
  fold change (FC): 13.8
HeLa [2]
  fold change (FC): 42.13
HeLa [3]
  fold change (FC): 17.65
HeLa [4]
  Activity: Active
HeLa [5]
  Activity: Active
HeLa [6]
  Activity: Active
HeLa [7]
  fold change (FC): 0.23
HeLa [8]
  fold change (FC): 0.05
HeLa [9]
  fold change (FC): 0.23
HeLa [10]
  Activity: Active
HeLa [11]
  Activity: Dose-dependent effect
[12]
  GI50 at 72 h: > 100 µM
[13]
  GI50 at 72 h: > 100 µM
HeLa [14]
  fold change (FC): 42.83
HeLa [15]
  fold change (FC): 0.51
HeLa [16]
  fold change (FC): 0.31
HeLa [17]
  fold change (FC): 0.17
HeLa [18]
  fold change (FC): 0.31
HeLa [19]
  fold change (FC): 18.74
HeLa [20]
  fold change (FC): 64.07
HeLa [21]
  fold change (FC): 2.39
HeLa [22]
  fold change (FC): 2.05
HeLa [23]
  fold change (FC): 0.37
HeLa [24]
  fold change (FC): 0.11
HeLa [25]
  fold change (FC): 0.37
HeLa [26]
  fold change (FC): 0.38
HeLa [27]
  fold change (FC): 0.91
HeLa [28]
  fold change (FC): 0.54
HeLa [29]
  fold change (FC): 0.12

## CCOC(=O)c1c(Cl)c2c(n1Cc1cc(OC)cc(OC)c1)-c1oncc1CCC2
[12]
  GI50 at 72 h: > 100 µM
[13]
  GI50 at 72 h: > 100 µM
HeLa [30]
  Activity: Active

## CCOC(=O)c1cc2c(n1Cc1cccc(OC)c1)-c1oncc1CCC2
HeLa [31]
  Activity: Active
HeLa [32]
  Activity: Active
[12]
  GI50 at 72 h: > 100 µM
[13]
  GI50 at 72 h: > 100 µM
